Data reported in PMC10127574 (ACS chemical biology, 2015).
≈ marks a conversion by molar mass, not a printed value. Like-named read-outs stand apart in the source and are kept apart here.

Assays:
WT-IDE = molecular target: T1, WT-IDE (Homo sapiens, UniProt P14735); experiment: kinetics of irreversible inhibition; type: biochemical
T1 sequence (P14735 1-1019): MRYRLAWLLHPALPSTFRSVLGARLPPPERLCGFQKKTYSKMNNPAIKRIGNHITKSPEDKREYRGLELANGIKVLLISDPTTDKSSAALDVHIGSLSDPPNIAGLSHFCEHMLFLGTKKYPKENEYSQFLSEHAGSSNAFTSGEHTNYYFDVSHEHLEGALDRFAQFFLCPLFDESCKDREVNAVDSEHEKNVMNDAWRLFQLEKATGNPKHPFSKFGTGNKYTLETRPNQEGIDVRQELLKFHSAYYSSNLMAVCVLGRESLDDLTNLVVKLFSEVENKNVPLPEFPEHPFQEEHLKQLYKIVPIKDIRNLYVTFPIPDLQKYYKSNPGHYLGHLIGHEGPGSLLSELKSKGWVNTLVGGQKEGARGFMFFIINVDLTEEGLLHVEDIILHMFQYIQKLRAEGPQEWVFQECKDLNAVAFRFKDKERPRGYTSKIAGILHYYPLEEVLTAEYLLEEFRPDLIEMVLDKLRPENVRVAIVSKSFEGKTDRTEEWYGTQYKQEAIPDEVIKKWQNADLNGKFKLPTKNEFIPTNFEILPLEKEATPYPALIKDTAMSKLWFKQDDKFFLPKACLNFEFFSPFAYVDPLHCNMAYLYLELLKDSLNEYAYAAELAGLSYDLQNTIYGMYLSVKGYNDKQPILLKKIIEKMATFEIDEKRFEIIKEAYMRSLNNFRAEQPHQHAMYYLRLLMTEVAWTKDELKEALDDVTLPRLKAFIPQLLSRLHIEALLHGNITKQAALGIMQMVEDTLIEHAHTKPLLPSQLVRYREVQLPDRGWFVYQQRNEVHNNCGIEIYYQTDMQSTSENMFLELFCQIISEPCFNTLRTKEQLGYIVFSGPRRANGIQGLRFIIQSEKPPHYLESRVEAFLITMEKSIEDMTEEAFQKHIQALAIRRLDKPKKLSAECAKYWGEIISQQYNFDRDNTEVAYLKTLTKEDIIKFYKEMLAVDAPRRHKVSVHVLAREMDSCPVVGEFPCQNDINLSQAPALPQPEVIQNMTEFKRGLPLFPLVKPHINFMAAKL
Procedure, shortened: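 Recombinant WT-IDE (2 nM) and FRET1 substrate (5 μM) were monitored continuously at 3-s intervals, starting immediately after adding inhibitor at several concentrations. Curve fits gave observed rate constants, which were plotted against inhibitor concentration. A hyperbolic fit gave kinhib and KM. LE was taken as ΔG/heavy atoms using KM; SEI as pKM/tPSA/100 Å2.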

extracellular IDE = molecular target: T2, extracellular IDE (Homo sapiens, UniProt P14735); experiment: cell-based IDE activity assay
T2 sequence (P14735 1-1019): T1 sequence (P14735 1-1019)
Procedure, shortened: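 Extracellular IDE secreted by HEK-293 cells, harvested mechanically rather than by trypsin, served as the endogenous enzyme source. Activity was read by fluorescence polarization with fluoresceinated, biotinylated Aß peptide (FAßB) in DTT-free solutions. The primary screen used a nominal compound concentration of 6 μM. Confirmed hits were retested in dose-response format to give apparent IC50.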

[1] = molecular target: T3, intracellular pools of IDE (Mus musculus, UniProt Q9JHR7); experiment: intracellular IDE activity in BV-2 cells; type: cell-based; settings: 30 μM, 16 h, cell extracts
T3 sequence (Q9JHR7 1-1019): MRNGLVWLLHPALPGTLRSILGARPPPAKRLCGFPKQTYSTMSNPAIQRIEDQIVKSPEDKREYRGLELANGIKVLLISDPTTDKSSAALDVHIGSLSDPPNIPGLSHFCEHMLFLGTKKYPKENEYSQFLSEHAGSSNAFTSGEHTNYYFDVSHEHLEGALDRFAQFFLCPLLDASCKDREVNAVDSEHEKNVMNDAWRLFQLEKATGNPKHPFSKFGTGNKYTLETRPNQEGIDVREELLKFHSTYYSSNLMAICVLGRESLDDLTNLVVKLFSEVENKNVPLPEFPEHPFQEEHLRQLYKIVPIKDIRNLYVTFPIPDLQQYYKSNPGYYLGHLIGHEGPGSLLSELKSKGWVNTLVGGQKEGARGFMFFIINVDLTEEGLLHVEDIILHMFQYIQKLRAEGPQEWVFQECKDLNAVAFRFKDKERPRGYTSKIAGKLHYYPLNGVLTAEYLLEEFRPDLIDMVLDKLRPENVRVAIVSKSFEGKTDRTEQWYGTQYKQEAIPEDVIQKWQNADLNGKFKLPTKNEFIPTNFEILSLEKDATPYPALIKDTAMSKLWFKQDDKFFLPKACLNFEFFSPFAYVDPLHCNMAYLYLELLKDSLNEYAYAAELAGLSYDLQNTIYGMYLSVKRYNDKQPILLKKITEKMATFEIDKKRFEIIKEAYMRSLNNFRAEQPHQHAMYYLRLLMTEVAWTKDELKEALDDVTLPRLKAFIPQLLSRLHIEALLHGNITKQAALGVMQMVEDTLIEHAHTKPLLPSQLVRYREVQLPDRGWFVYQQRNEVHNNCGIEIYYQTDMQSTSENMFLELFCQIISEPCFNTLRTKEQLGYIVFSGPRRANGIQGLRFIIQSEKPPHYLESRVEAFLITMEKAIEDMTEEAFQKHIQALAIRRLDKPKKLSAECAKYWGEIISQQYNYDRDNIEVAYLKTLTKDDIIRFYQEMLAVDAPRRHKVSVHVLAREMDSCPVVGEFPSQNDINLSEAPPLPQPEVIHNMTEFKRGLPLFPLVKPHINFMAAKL
Procedure, shortened: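 BV-2 cells were treated 16 h with 30 μM compound, then conditioned medium was collected. Cells were washed in PBS, lysed hypotonically in 50 mM Tris-HCl at 4 °C, extruded through a needle and centrifuged. Extracts were diluted 1:200 (v:v). Activity was measured by avidin-agarose precipitation Aß degradation assay with FAßB. Mean ± SEM, 3 replications.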

[2] = liver microsome stability, human; type: in vitro ADME; settings: human liver microsomes
IDE = molecular target: T4, IDE (Homo sapiens, UniProt P14735); experiment: insulin degradation, homogeneous time-resolved fluorescence-based assay; type: biochemical; settings: read-out: IC50^app in vitro, insulin; insulin as substrate; n=4
T4 sequence (P14735 1-1019): T1 sequence (P14735 1-1019)

[3] = liver microsome stability, mouse; type: in vitro ADME; settings: mouse liver microsomes
[4] = system: cysteines (proteome-wide); experiment: proteome-wide activity-based protein-profiling assay
[5] = solubility in assay buffer; type: physicochemical; settings: aqueous buffer
[6] = liver microsome stability, rat; type: in vitro ADME; settings: rat liver microsomes
[7] = chemical stability in PBS; type: physicochemical
HEK-293 cells = experiment: luminescence-based HEK cell viability; parameters: species or system human; settings: up to 100 μM

kinhib (WT-IDE; Table 3, n=5): 13.4 ± 2.7 (n=5) min^−1
kinhib (WT-IDE; WT-IDE 2 nM, FRET1 5 μM, rate constant of irreversible step): 13.4 min⁻¹
LE (ligand efficiency, ΔG/HA) (WT-IDE; calculated using KM value): 0.234 kcal mol^−1 HA^−1
IC50 (extracellular IDE; read-out: IC50^app cell-based, Table 2): 110 nM
IC50 (extracellular IDE; read-out: IC50^app in cells, FAßB, Table 3, n=4): 110 ± 12 nM
inhibition of intracellular pools of IDE in BV-2 cells [1]: does not affect
Liver microsome stability, Human [2]: > 120 min
IC50 (IDE): 82 ± 20.2 nM
Liver microsome stability, Mouse [3]: 24 min
solubility [5]: 5.1 µM (≈ 2.45 µg/mL)
Liver microsome stability, Rat [6]: 50 min
Chemical stability in PBS [7]: >> 48 hr.
SMILES: O=c1c2cc(F)ccc2sn1-c1cc(S(=O)(=O)N2CCOCC2)ccc1N1CCOCC1 [Compound 8, 5-fluoro-2-(2-morpholin-4-yl-5-morpholin-4-ylsulfonylphenyl)-1,2-benzothiazol-3-one]
reactivity with cysteines in proteome-wide activity-based protein profiling [4]: minimal reactivity
toxicity in cells (HEK-293 cells): no toxicity
